Reference: the EternaBench riboswitch data

Test system: MS2 coat protein
Experiment: apparent Kd, MS2 coat protein; higher = weaker binding; RNA-MaP array; FMN 200 µM where present
How it was run: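 Stalled E. coli RNA polymerase transcribed the designs on Illumina sequencing-chip clusters. SNAP-549-labelled MS2 coat protein was titrated from 0.7 or 1.5 nM, doubling to 3 µM, without and then with constant ligand, in 100 mM Tris-HCl pH 7.5, 80 mM KCl, 4 mM MgCl2, BSA, DTT, yeast tRNA and Tween-20. Per-cluster binding curves were fitted to green signal normalised to red-channel RNA signal and control-cluster median Fmax. The apparent Kd is the median of the filtered fits.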

[1] = designed as: ON switch for flavin mononucleotide, no ligand
[2] = ligand present: flavin mononucleotide, designed as: ON switch for flavin mononucleotide
[3] = designed as: OFF switch for flavin mononucleotide, no ligand
[4] = ligand present: flavin mononucleotide, designed as: OFF switch for flavin mononucleotide

Sequence | apparent Kd [1] | apparent Kd [2] | apparent Kd [3] | apparent Kd [4]
AUACCUUAUGAGAAGGCGGUCAUGAAACAUGAUCGAGGAUAUCAUGUAAACAUGAGGAUCACCCAUGUAUGGGUAUUAUGGUAG | 61.8 nM | 12.3 nM |  | 
GGGAUAAGGCAGAAGGACAUGAGGAUCACCCAUGUAGGAUAUGCCUACAUCCGCAUCUUAGGUCUCGCUCUGUCGCGACCCUCU | 8.99 nM | 5.29 nM |  | 
UUACCUUAUGAGAAGGCGAUCAUGAAACAUGAUCGAGGAUAUCAUGUAAACAUGAGGAUCACCCAUGUAUGGGUAUUAUGGUAG | 133 nM | 32.5 nM |  | 
GGGUACAUCGGAGGAUAUCAUGUAAAUACAUGAGGAUCACCCAUGUCGAUGGCGACAUCGGAGAUUGAGAAGGCCGAUGUACCG | 448 nM | 12.3 nM |  | 
ACCGAACAUGAGGAUCACCCAUGUGAGGAUAUAGACGUGAAUUAAACACGUAACAAAACUAGAAGGCACUGGGC |  |  | 30.8 nM | 14.9 nM
AGUGUCAUCGAGAAGGCCUUGACAUGAGGAUCACCCAUGUUGUAACAUGGGAGGAUAUCGAUGAUACAGCUACGUUUCGUAGCA | 625 nM | 47.3 nM |  | 
UAAGGACAUGAGGAUCACCCAUGUGAGGAUAUGCUCUACGAACGUUUAUUUAUGAGAAGCAGAAGGCACAUUUU |  |  | 99.8 nM | 156 nM
AAAAAAAAUGUGUAGGAUAUCAGUAAAAAUACAUGAGGAUCACCCAUGUUCAAAAAAAAAAAAACUGAGAAGGACACGGAUGGUCC | 120 nM | 55.9 nM |  | 
AAUGUCUGAGGAUAUCGUUUUUUGUACAUGAGGAUCACCCAUGUCCAAUUUUGUAUAUUACGAGAAGGCAGUGGAA |  |  | 14.9 nM | 22.4 nM
ACAUGUUUUGUAGGAUAUCACUAGUUGUGUUAUAUAUUUGUUAUAAUGUAUUGAGAAGGACAUUUACAUGAGGAUCACCCAUGU |  |  |  | 7.44 nM
CGGAAUUGUACAGGAUAUGAGGGUGCCUGAGCCUCAGAAGGGUAGACCGACAUGAGGAUCACCCAUGUAUGUGGAUAACGUCCG | 75.5 nM | 336 nM |  | 
UGGUACUAGGGAGGAUAUGGGAAGAUACAUGAGGAUCACCCAUGUUUCAGAAUGCCGAGAGGCAACUAGAAGGCCCUAGUACCU | 59.7 nM | 6.38 nM |  | 
AAAUUGCUAGAGGAUAUCGGAUAGGAUUUAUUGCGAGAAGGCUGGACAUGAGGAUCACCCAUGUUCUGUUGGGA |  |  | 23.9 nM | 36.6 nM
CGUUAUUCAGGAUAUGGUGUGUUAUACAUGAGGAUCACCCAUGUAGAUCCUGGUUAGGCCUCAGAAGGGAAUGUUC |  |  | 165 nM | 145 nM
UGUGCGUUGAUCUUAGAUCGGAGUACAUGAGGAUCACCCAUGUAGGAUAUUCAAAGACGCAGAUAGAAGAAGGACAUAGGUUUC |  |  | 7.85 nM | 11.6 nM
UGUUGGAGCAGAGGAUAUACAUGAGGAUCACCCAUGUAAUAAAGUGAAGCCUGGAAACAGGCAAUGUAGAAGGCUGCUCCGACA |  |  | 10.1 nM | 73.6 nM
UUGGGACAUGAGGAUCACCCAUGUCAGGAUAUCCCGGCCCGCCCGUGAGGGCGGGCCGGGAGAAGGGACCUUUG |  |  | 41 nM | 42.9 nM
AAGUGUGCCUAGGAUAUGUUCGGCCAAGGUCAUACAGAAGGAGGCACAUGAGGAUCACCCAUGUAGUGUCCUAC |  |  | 73.2 nM | 43.1 nM

Sequence | apparent Kd [1] | apparent Kd [2] | apparent Kd [3] | apparent Kd [4]
GUAACAUGAGGAUCACCCAUGUAUAGAACACUCAAUAGAUCUGAGGAUAUAGUAGAAUUUACAUACUAGAAGGCAGUGGGUACA | 55.2 nM | 29.6 nM |  | 
ACAUGAGGAUCACCCAUGUUCACAUAGGAUAUUGAUUAUAUUGGUUUAAGAAUAGUAAUUAACCUCAAGAAGGAUGCCUGAUCU | 14.9 nM | 12 nM |  | 
UAUACUUACGAAGGAUAUGGUUACAUGAGGAUCACCCAUGUAUGUAUAUUGAUCUUGUAUCUUAACCAGAAGGUCGUCACUAUA |  |  | 26.3 nM | 23.4 nM
AAAGAUGGAGGAUAUACAUGAGGAUCACCCAUGUAGAAAAAAAAUUGGGAAAAAGAAAGUAGAAGGCCAAAAAA |  |  | 41 nM | 91.1 nM
GGAUGACAAAGUCAUCCAUAACGAACAUGAGGAUCACCCAUGUAGGAUAUGCUAGUCAAAGACUAGCAGAAGGACAUGUGUCUU |  |  | 36.4 nM | 146 nM
CUAGCAACAUGAGGAUCACCCAUGUAGGAUAUCGCUAUUGUAAUCAUGAAACAUGAUUACAAUAGCGAGAAGGACAUAUGCUAU |  |  | 8.33 nM | 9.83 nM
AGCCUUAGAGGAUAUACAUGAUCCUCCAUCGCGAAAGGGCUACAUGAGGAUCACCCAUGUAGAAGGCUGAGGGA |  |  | 20.1 nM | 33.6 nM
AAGCAGUGUAAAUAAACUCAAAUACAUGAGGAUCACCCAUGUAAGGAUAUGCAGUGGAAUACACUGCAGAAGGUACAUCACUGC |  |  | 15.1 nM | 22.6 nM
GUGCUCGUGUGAGGAUAUGCCGCCGUUUCGGCUGCAGAAGGUGCUACGUUACAUGAGGAUCACCCAUGUCUCUGUUGUUUCGUG | 21 nM | 21.4 nM |  | 
GUUUGUUAUUAGAAGGUGCCGGCGAGAGCCGCAACAUGAGGAUCACCCAUGUGUCGGUGACGACGCAAGGAUAUGGUGGUGGAU | 308 nM | 140 nM |  | 
GACUCUAAGUUUGUCAGUUAGAGAGAGGAUAUGGAAAACUUGACAUGAGGAUCACCCAUGUAUAAUCAGAAGGCUCGAGUACGA | 12.9 nM | 8.91 nM |  | 
CAGUACUGAGGAUAUACAUGAGGAUCACCCAUGUCCUAAAAGUAGGAUACUACUAUUAGUAGAAGGCAGUACUG |  |  | 17.9 nM | 190 nM
CGCGUAUGAGGAUAUGCAUAAAAGGGUGCACUGAGUCUGAGACAUGAGGAUCACCCAUGUAGAAGGCGUGCGCU |  |  | 12.9 nM | 16 nM
UCGUAUAAGGGCAUUACACAUGAGGAUCACCCAUGUACGUUAGAGGAUAUGCAUUCCAGUCGAACGUAGAAGGUUAGAGAAGGG |  |  | 307 nM | 268 nM
UUGGACGUCGUAGGAUAUGUAGGAUAUUCCUACAUGAGGAUCACCCAUGUUGACAUGCAAGAAGGACAGAAGGACGAUGUCCAU | 240 nM | 6.54 nM |  | 
GUGGCUUAUGAGAAGGCGAUCAUGAAACAUGAUCGAGGAUAUCAUGUAAACAUGAGGAUCACCCAUGUAUGGGUAUUAUGCUAC | 291 nM | 53.9 nM |  | 
UCUGUCCUUGUCAGGAUAUCGAUGGUAAGACCAUGCGAGAAGGGACAUGAGGAUCACCCAUGUUCGACCUGGGU |  |  | 176 nM | 222 nM
GUAGAGUAAGGAUAUUGUGAAUAGGAUAGAAUGGUUAGAAGCAAGAAGGUACAUGAGGAUCACCCAUGUAAUGU |  |  | 22.5 nM | 23.6 nM
